High-throughput results deposited in PubChem BioAssay by several laboratories.
PG9 Ab binder = small molecules binding HIV-1 gp120 antibody PG9 | 360,000 tested, 0.43% active | TR-FRET gp120-PG9 antibody binding | inhibition, % at 6.7 µM | AID 624416; in the data active means inhibition above about 8.5%
NR2E3 ag-1 = activates human photoreceptor nuclear receptor NR2E3; Q9Y5X4; GST-NR2E3/biotin-RetCOR TR-FRET, 1536-well; inhibition of corepressor binding, % at 4.78 µM; 320,000 tested, 0.12% active; AID 2300;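 active means percent inhibition above the cutoff of mean plus 3 SD of all tested compounds, set per screening campaign, cut at about 20% in these data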;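 further: 0% = DMSO wells and 100% = biotin wells as full block of FRET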
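Format: 1536-well format; test system: GST-NR2E3 and biotin-RetCOR proteins; read-out basis: percent inhibition of TR-FRET ratio; timing: 5 h incubation at 4 °C; detection: time-resolved FRET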
Neddyl block = cullin neddylation inhibition; P61081+Q13564; TR-FRET cullin neddylation, biochemical; calls only at 25 µM; 360,000 tested, 0.58% active; AID 651699; in the data active means inhibition above about 36%
Target sequence (P61081 whole entry, looked up): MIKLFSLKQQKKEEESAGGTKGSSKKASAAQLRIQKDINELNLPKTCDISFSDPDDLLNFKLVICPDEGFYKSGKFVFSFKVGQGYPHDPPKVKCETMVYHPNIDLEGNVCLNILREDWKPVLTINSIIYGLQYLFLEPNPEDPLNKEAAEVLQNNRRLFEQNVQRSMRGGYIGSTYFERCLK
Target sequence (Q13564 whole entry, looked up): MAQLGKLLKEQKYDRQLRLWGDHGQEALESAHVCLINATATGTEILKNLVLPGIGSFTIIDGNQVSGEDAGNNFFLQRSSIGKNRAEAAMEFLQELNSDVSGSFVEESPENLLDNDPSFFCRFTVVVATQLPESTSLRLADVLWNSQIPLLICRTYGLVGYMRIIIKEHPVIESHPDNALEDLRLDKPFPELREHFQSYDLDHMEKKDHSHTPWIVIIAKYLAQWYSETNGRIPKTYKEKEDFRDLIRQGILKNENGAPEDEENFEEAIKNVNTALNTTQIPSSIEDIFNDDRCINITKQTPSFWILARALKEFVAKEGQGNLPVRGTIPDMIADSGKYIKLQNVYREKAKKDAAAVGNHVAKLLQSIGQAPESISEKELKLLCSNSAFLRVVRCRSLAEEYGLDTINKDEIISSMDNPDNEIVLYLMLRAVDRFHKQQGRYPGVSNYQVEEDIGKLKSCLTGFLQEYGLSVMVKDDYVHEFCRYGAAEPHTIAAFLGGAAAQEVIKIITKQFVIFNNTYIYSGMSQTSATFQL
NR2E3 ag-2 = activates human NR2E3 receptor. Q9Y5X4. CHO-S Gal4-NCOR/VP16-NR2E3 two-hybrid, luciferase. inhibition of corepressor binding, % at 3.98 µM. 360,000 tested, 0.35% active. AID 602229;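 active means inhibition above the mean of all tested compounds plus 3 SD, cut at about 70% in these data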;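 further: 0% = DMSO with NR2E3 transfected cells and 100% = cells lacking NR2E3 construct; higher means lower luciferase signal from less NR2E3 corepressor binding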
Rev-erbA mod = modulators of human Rev-erb alpha DNA binding | Rev-erbα–FITC-DNA binding, fluorescence polarization, 90 min | 370,000 tested, 0.79% active | P20393 | AID 1259318 | activity, % at 10 µM;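 active means activity above about 14%, limit read from the data; passing the limit was not always enough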;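 further: 0% = DMSO wells with 35 nM protein and 100% = DMSO wells with 750 nM protein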
Neddyl conf = cullin neddylation inhibition, confirmation; calls only at 25 µM; 1,800 tested, 13% active; TR-FRET cullin neddylation biochemical assay; AID 652217; shares compounds with Neddyl block; in the data active means inhibition above about 40%;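 further: neddylation substrate is the cullin 1 ring ligase complex with SKP2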
* = called active by the depositor. This is a sample that favours compounds with a hit; in the whole collection about 2% have one here.

Screening COc1ccc(S(=O)(=O)N2CCN(c3ncccn3)CC2)cc1 returned PG9 Ab binder 1, NR2E3 ag-1 1, Neddyl block inactive, NR2E3 ag-2 -4 and Rev-erbA mod 1.
For CCOC(=O)C1CCN(C(=O)COc2ccc3c(C)cc(=O)oc3c2)CC1 the results were PG9 Ab binder 1, NR2E3 ag-1 1, Neddyl block active, NR2E3 ag-2 15, Rev-erbA mod 7 and Neddyl conf inactive.
For O=C(Nc1ccc(F)cc1)OCc1cn(Cc2ccc(F)cc2)nn1 the results were Rev-erbA mod 12.
Screening CC(CCN1CCC(C(O)(c2ccccc2)c2ccccc2)CC1)Oc1ccc(OC(F)(F)F)cc1 (stereo not given) returned Rev-erbA mod 0.
`O=C1NC[C@@H](CCCCN2C[C@H](Cc3ccc(O)cc3)N(Cc3ccccc3)C(=O)C2=O)N(CCc2ccc(O)cc2)C1=O` gave PG9 Ab binder -1, Neddyl block inactive, NR2E3 ag-2 -2 and Rev-erbA mod -6.
Cc1ccc(/C=C/c2ccc(=O)n(Cc3ccc(F)cc3)n2)cc1 was read as PG9 Ab binder -5, NR2E3 ag-1 4, NR2E3 ag-2 6 and Rev-erbA mod 2.
Screening CCCCOc1ccc(S(=O)(=O)N2CCN(c3ccc(N4CCN(CC)CC4)nn3)CC2)cc1 returned PG9 Ab binder -1, NR2E3 ag-1 1, Neddyl block active, NR2E3 ag-2 8, Rev-erbA mod 8 and Neddyl conf inactive.
`CCN(CC)C(=O)CSc1nnc(COc2ccc(OC)cc2)n1N` gave PG9 Ab binder 0, NR2E3 ag-1 3, Neddyl block inactive, NR2E3 ag-2 -13 and Rev-erbA mod 0.
For CCC(=O)N1N=C(c2cccs2)CC1c1ccc(C)cc1 (stereo not given) the results were PG9 Ab binder 0, NR2E3 ag-1 -1, Neddyl block active, NR2E3 ag-2 -35 and Rev-erbA mod -5.
For NC(=O)CSc1nnc2ccc(-c3ccc(Cl)cc3)nn12 the results were PG9 Ab binder 4, NR2E3 ag-1 -3, Neddyl block active, NR2E3 ag-2 -15, Rev-erbA mod 4 and Neddyl conf inactive.
For C=CCN1C(=O)[C@@H](CC(=O)NCCCCc2ccccc2)[C@]2(C(=O)OC)CCCCC=C12 the results were Rev-erbA mod 3.
CCN1CCN(C(=O)c2cn(CCOC)c(=O)c3c2c2ccccc2n3C)CC1 was read as PG9 Ab binder -1, NR2E3 ag-1 2, Neddyl block active, NR2E3 ag-2 -10, Rev-erbA mod 0 and Neddyl conf inactive.
For CCOc1ccc(NC(=O)c2ccc3c(SCC(=O)O)c4c(nc3c2)CCCC4)cc1 the results were PG9 Ab binder 1, NR2E3 ag-1 3, Neddyl block inactive, NR2E3 ag-2 -2 and Rev-erbA mod -4.
COC(=O)CSc1nc2cc(OC)ccc2cc1C#N was read as PG9 Ab binder 2, NR2E3 ag-1 -2, Neddyl block inactive, NR2E3 ag-2 -196 and Rev-erbA mod 7.
Screening Cc1ccccc1Cn1cc(CN2[C@H](Cc3ccccc3)COc3cc(Br)ccc3S2(=O)=O)nn1 returned Rev-erbA mod -5.
O=C1NC(=O)c2c(NC(=O)C3CCCO3)cccc21 (stereo not given) was read as PG9 Ab binder -1, NR2E3 ag-1 -1, Neddyl block inactive, NR2E3 ag-2 1 and Rev-erbA mod -4.
Screening CC(=O)NC1CCCCN(Cc2ccc(Cl)cc2)C1=O (stereo not given) returned Rev-erbA mod 1.
COc1ccccc1NC(=O)c1ccc2nsnc2c1 was read as PG9 Ab binder -3, NR2E3 ag-1 1, Neddyl block inactive, NR2E3 ag-2 -51 and Rev-erbA mod 4.
Screening FC(F)(F)c1cccc(NC(=S)Nc2ccc(Cl)c(Cl)c2)c1 returned PG9 Ab binder -3, NR2E3 ag-1 2, Neddyl block inactive, NR2E3 ag-2 -3 and Rev-erbA mod 0.
Screening COc1ccc(/C=N\NC(=O)c2cc3c(ccc4ccccc43)o2)cc1O returned PG9 Ab binder -2, Neddyl block active, NR2E3 ag-2 -54, Rev-erbA mod -7 and Neddyl conf inactive.
For CC/C(=N\Nc1ccnc2cc(Cl)ccc12)c1ccc(O)cc1 the results were PG9 Ab binder -2, NR2E3 ag-1 0, Neddyl block active, NR2E3 ag-2 -14, Rev-erbA mod 3 and Neddyl conf inactive.
Screening COc1ccc2[nH]c3c(c2c1)CCN1C(=O)C(CC(=O)NCCC2=CCCCC2)C[C@H](C(=O)N2CCCCC2)[C@@]31CCc1ccccc1 (stereo not given in full) returned PG9 Ab binder -1, Neddyl block inactive, NR2E3 ag-2 -9 and Rev-erbA mod -1.
CC(=O)c1ccc(NC(=O)CN2c3cccc4cccc(c34)S2(=O)=O)cc1 was read as PG9 Ab binder 0, Neddyl block active, NR2E3 ag-2 -20, Rev-erbA mod 7 and Neddyl conf inactive.
Screening Cc1cc(NC(=O)c2ccc3c(c2)C(=O)N(C)C3=O)no1 returned PG9 Ab binder 0, NR2E3 ag-1 2, Neddyl block inactive, NR2E3 ag-2 -8 and Rev-erbA mod -2.
COc1ccc(-c2nc3c4ccccc4ccn3c2CN2CCCCC2)cc1OC was read as PG9 Ab binder 0, NR2E3 ag-1 2, Neddyl block active, NR2E3 ag-2 -38, Rev-erbA mod 3 and Neddyl conf inactive.
For COc1cccc(/C=C/C(=O)OCC(=O)NCc2ccco2)c1 the results were PG9 Ab binder -1, NR2E3 ag-1 4, Neddyl block active, NR2E3 ag-2 -10, Rev-erbA mod -3 and Neddyl conf inactive.
Screening O=C(NCCc1ccc(Cl)cc1Cl)C1=CC=CN2CCS(=O)(=O)N=C12 returned PG9 Ab binder -1, NR2E3 ag-1 2, Neddyl block active, NR2E3 ag-2 32, Rev-erbA mod 1 and Neddyl conf active.
For CCN(CC)c1cc(C)c2cc(NC(=O)c3ccccc3OC)ccc2n1 the results were PG9 Ab binder -2, NR2E3 ag-1 6, Neddyl block active, NR2E3 ag-2 -9, Rev-erbA mod 0 and Neddyl conf inactive.
`CCC(=O)N/C(N)=N/c1nc(C)c2cc(OC)ccc2n1` gave PG9 Ab binder 1, NR2E3 ag-1 1, Neddyl block active, NR2E3 ag-2 -76, Rev-erbA mod 5 and Neddyl conf active.
`CCCCn1c2nc3ccccc3nc2c2c(=O)n(-c3ccccc3)cnc21` gave PG9 Ab binder 0, NR2E3 ag-1 3, Neddyl block active, NR2E3 ag-2 -6, Rev-erbA mod -2 and Neddyl conf inactive.
COc1ccc(NC(=O)COc2ccc(Br)cc2)c(OC)c1 was read as PG9 Ab binder 2, NR2E3 ag-1 -1, Neddyl block inactive, NR2E3 ag-2 -9 and Rev-erbA mod 8.
